Compounds with a hit are over-represented: about 1.4% of the library has one in this group of screens.
PLC-gamma1 inh – blocks human PLC-gamma1 enzyme activity. P19174. purified PLC-gamma1, fluorogenic substrate, fluorescence. inhibition, % at 12.2 µM. hit rate 0.84% among 370,000; in the data active = inhibition above about 9.5%
DDE Tn6 FP inh – disrupts Tn6 cyclic peptide binding to fibrin D-Dimer-E complex; P02675; Fibrin DD(E) TRITC-Tn6 fluorescence polarization displacement; inhibition, % at 8.3 µM; hit rate 0.21% among 370,000; AID 720509;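 active = inhibition above a per-campaign cutoff: mean of compounds within control limits plus 3 SD, cut at about 15% in these data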
Target sequence (P02675 whole entry, looked up): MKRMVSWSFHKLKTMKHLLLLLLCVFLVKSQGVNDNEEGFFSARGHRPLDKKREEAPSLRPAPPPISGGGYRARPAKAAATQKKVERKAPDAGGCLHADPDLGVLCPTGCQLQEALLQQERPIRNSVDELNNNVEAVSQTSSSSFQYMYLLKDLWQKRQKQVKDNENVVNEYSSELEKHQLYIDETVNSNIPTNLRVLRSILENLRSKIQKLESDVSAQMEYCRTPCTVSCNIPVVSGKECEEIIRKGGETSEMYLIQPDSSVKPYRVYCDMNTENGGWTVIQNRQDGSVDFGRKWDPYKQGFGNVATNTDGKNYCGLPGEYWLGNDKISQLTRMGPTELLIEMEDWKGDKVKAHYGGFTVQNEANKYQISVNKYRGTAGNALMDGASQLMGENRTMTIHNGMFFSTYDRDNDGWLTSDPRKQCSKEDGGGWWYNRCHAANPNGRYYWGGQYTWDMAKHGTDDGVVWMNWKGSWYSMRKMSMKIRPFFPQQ
DDE Tn7 FP inh – inhibitors of Tn7 peptide binding to human fibrin DD(E); P02675; FP displacement of FITC-Tn7 peptide from fibrin DD(E); 0% = median of compound wells per plate; inhibition, % at 8.3 µM; hit rate 0.13% among 370,000; AID 720508;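 active = inhibition above the mean of compounds falling within the control limits plus 3 SD of them, cut at about 14% in these data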
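Assay system: human fibrin DD(E). Input: DD(E) 2 µM final. Medium: Tris buffer with calcium and detergent, pH 7.8. Compound dosing: single point at 8.3 µM. Timing: 10 min plus 3 h, room temperature. Technique: fluorescence polarization of the labelled Tn7 tracer. Read-out: percent inhibition. Replicates: singlicate testing.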
FID counter – counter-screen for HCV NS3 helicase inhibitors: DNA intercalator displacement; DNA fluorescent intercalator displacement, fluorescence; inhibition, % at 7.9 µM; hit rate 0.17% among 290,000; in the data active = inhibition above about 37%;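 also: higher means more ethidium bromide displaced from hairpin DNA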
PLC-beta3 inh – PLC-beta3 (human) inhibition, primary screen; AID 720704; inhibition, % at 12.2 µM; Q01970; hit rate 0.18% among 370,000; Purified PLC-beta3, fluorogenic substrate, fluorescence; in the data active = inhibition above about 11%
DDE Tn7 confirm – DD(E)-Tn7 binding inhibition, FP confirmation; hit rate 5% among 460; shares compounds with DDE Tn7 FP inh; FP displacement of TRITC-Tn7 peptide from DD(E); 0% set at plate's compound-well median; inhibition, % at 8.3 µM; AID 720628;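 active = inhibition above the campaign cutoff, the mean of compounds within control limits plus 3 SD, cut at about 14% in these data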;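 also: displacers lower polarization since freed probe rises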
Tn7 DDE ctr – DD(E)-Tn7 binding inhibition, counter-screen; fibrin DD(E), TRITC-Tn7 probe displacement, fluorescence polarization; inhibition, % at 8.3 µM; hit rate 3% among 460; shares compounds with DDE Tn7 FP inh;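 active = inhibition above the cutoff, the mean of compounds lying between the control bounds plus 3 SD of those compounds, cut at about 17% in these data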
Numbers stand for hits; i = inactive; nt = no result given.

SMILES	PLC-gamma1 inh	DDE Tn6 FP inh	DDE Tn7 FP inh	FID counter	PLC-beta3 inh	DDE Tn7 confirm	Tn7 DDE ctr
C=CCOc1ccc2c(c1)CCC1C2CCC2(C)C(O)C(O)CC12 (configuration not stated)	i	i	14	nt	i	i	i
CN(C)S(=O)(=O)Oc1ccc(C(=O)Nc2ccc([N+](=O)[O-])cc2)cc1	i	i	i	i	i	nt	nt
CCC(COC(=O)Nc1cccc(C)c1C)NC(=O)OCC(C)C (configuration not stated)	i	i	i	i	i	nt	nt
O=C(c1oc2ccccc2c1N1CCCCC1)N1CCCCC1	i	i	15	i	i	i	i
C=CCn1c(=O)[nH]c2nc3cc(N=CN(C)C)c(C)cc3nc2c1=O	i	i	23	i	i	i	i
CCOc1ccccc1N(CC(=O)NCCOC)C(=O)CCC(=O)Nc1ccccn1	i	i	i	i	i	nt	nt
CCOC(=O)C1CCc2c(ccc3ccccc23)N1CCC#N (configuration not stated)	i	i	i	nt	i	nt	nt
O=c1[nH]cnc2c1c(-c1ccccc1)cn2-c1ccccc1	i	i	17	i	i	i	i
CCOC(=O)CN1C(=O)S/C(=C\c2ccc3c(c2)OCO3)C1=O	i	i	i	i	i	nt	nt
CC1CN(C(=O)c2cccc(S(=O)(=O)Nc3cc(Cl)ccc3Cl)c2)CC(C)O1 (configuration not stated)	i	i	i	i	i	nt	nt
NS(=O)(=O)c1ccc(NC(=O)CSc2ncnc3ccccc23)cc1	i	i	14	i	i	i	i
Cc1cc(C)n(-c2ccc(C(=O)O)cc2)n1	i	i	14	i	i	i	i
Cc1cc(C)n(-c2nc3ccccc3c(=O)n2OCC(=O)Nc2c(C)cccc2C)n1	i	i	16	i	i	i	i
COc1cccc(C(=O)NC2CC3CCCC(C2)N3CC(=O)Nc2ccccc2C(F)(F)F)c1 (configuration not stated)	i	i	i	i	i	nt	nt
CC(=O)Nc1ccc(NC(=O)c2cc(S(=O)(=O)N3CCCCC3)ccc2C)cc1	i	i	i	nt	i	nt	nt
Cc1cccc(NC(=O)CCS(=O)(=O)c2ccccc2)n1	i	i	14	i	i	i	i
Cc1ccc(COc2ccc(/C=N/O)cc2)cc1	i	i	i	i	i	nt	nt
CCOc1ccc(NC(=O)CN2CCN(CC(=O)Nc3ccc4c(c3)OCCO4)CC2)cc1	i	i	15	i	i	i	i
CC1CCCC(C)N1CCCNC(=O)CN1C(=O)COc2ccc(S(=O)(=O)N3CCOCC3)cc21 (configuration not stated)	i	i	i	i	i	nt	nt
CC1CCN(S(=O)(=O)c2ccc(NC(=O)[C@@H]3CCCC[C@@H]3C(=O)O)cc2)CC1	i	i	i	i	i	nt	nt
CNC(=O)Cn1ncc2c(C)n(Cc3ccc(C)cc3)c(C)c2c1=O	i	i	14	i	i	i	i
O=C(NCc1ccc(Cl)nc1)c1csc(COCCO)n1	i	i	i	nt	i	nt	nt
Cc1ccccc1NC(=O)COc1coc(CN2CCCc3ccccc32)cc1=O	i	i	15	nt	i	i	i
CSc1ccccc1NC(=O)COC(=O)c1cnc(C)cn1	i	i	14	nt	i	i	i
N#CC1=C(N)C(C#N)(C#N)[C@H](c2c(F)cccc2F)[C@H]2CC3(CC=C12)OCCO3	i	i	16	i	i	i	i
SMILES	PLC-gamma1 inh	DDE Tn6 FP inh	DDE Tn7 FP inh	FID counter	PLC-beta3 inh	DDE Tn7 confirm	Tn7 DDE ctr
N#Cc1ccc(Cl)cc1NC(=O)COC(=O)c1cccc(S(=O)(=O)N2CCOCC2)c1	i	i	14	nt	i	i	i
Cc1cc2ncn(S(=O)(=O)N(C)C)c2cc1C	i	i	i	i	i	nt	nt
C=CCC(=O)NC1CCCc2c1cnn2-c1cc(F)cc(F)c1 (configuration not stated)	i	i	15	i	i	i	i
C#CCn1cc(/C=N/NC(=O)COc2cccc3cccnc23)c2ccccc21	i	i	14	i	i	i	i
Cc1cc2ncn(S(=O)(=O)N3CCCCC3)c2cc1C	i	i	14	i	i	i	i
COc1ccc(CNC(=O)[C@@H]2CC=C[C@@H]3CCN(Cc4ccc(Cl)c(Cl)c4)C(=O)[C@@H]32)cc1	i	i	i	nt	i	nt	nt
ON=C1c2cc(OCCN3CCCCC3)ccc2-c2ccc(OCCN3CCCCC3)cc21	nt	nt	nt	i	nt	nt	nt
FC(F)(F)c1cc(NCc2cccs2)n2ncnc2n1	i	i	15	i	i	i	i
COc1ccc(CNCCc2ccc(Cl)cc2)cc1OCc1ccccc1	nt	nt	nt	i	nt	nt	nt
Cc1cccc2[nH]c(CN(C)C(=O)C3CCC(=O)N(C4CC4)C3)nc12 (configuration not stated)	i	i	i	i	i	nt	nt
COc1ccc(C(=O)NN/C(C)=C/C(=O)C(F)(F)C(F)(F)C(F)(F)F)cc1	i	i	i	i	i	nt	nt
CCc1ccc(OC2=NS(=O)(=O)c3ccccc32)cc1	i	i	i	i	i	nt	nt
COc1ccc(N2C(=O)CSC2c2cccc(OC)c2OC)cc1 (configuration not stated)	i	i	14	i	i	i	i
Cc1ccc(Nc2cc(=O)n(C)c(=O)[nH]2)cc1C	i	i	i	nt	i	nt	nt
C#CCNC(=O)c1ccc2sc([C@H]3C[C@H](O)[C@@H](CO)O3)nc2c1	i	i	i	nt	i	nt	nt
CC(Oc1ccc(Cl)cc1Cl)C(=O)NCCN1CCOCC1 (configuration not stated)	i	i	i	i	i	nt	nt
Fc1cccc(CCN2C(=S)NC[C@@H]2Cc2ccccc2)c1	i	i	15	i	i	i	i
CC1CN(C(=O)c2ccccc2)OC(c2ccc3c(c2)OCO3)O1 (configuration not stated)	i	i	15	i	i	i	i
OC1CCN(Cc2ccc3ccccc3c2)CC1	i	i	i	i	i	nt	nt
CN1CCN(C(=O)OCCOCCOC(=O)N2CCN(C)CC2)CC1	i	i	14	nt	i	i	i
CCN1CCN(C(=O)c2cnn3c(C(F)F)cc(-c4ccc(C)cc4)nc23)CC1	i	i	i	i	i	nt	nt
COc1cccc(OCc2cc(C(=O)N3CCN(C(C)=O)CC3)no2)c1	i	i	i	i	i	nt	nt
Nc1nonc1C(=O)N1CCCC1	i	i	i	i	i	nt	nt
Oc1cccc(Nc2ccccc2)c1	i	i	14	nt	i	i	i
CN(C)S(=O)(=O)c1cccc(NC(=O)C2CCN(S(=O)(=O)c3cccs3)CC2)c1	i	i	14	nt	i	i	i
